Measured values taken from ChEMBL document CHEMBL1142981, “Identification and synthesis of a novel selective partial PPARdelta agonist with full efficacy on lipid metabolism in vitro and in vivo” (J Med Chem, 2007).
Active and inactive are the calls of the source. No cut-off for these calls is given here.

Assays:
Mus musculus [1] = test: Decrease in triglycerides level in human ApoB100/CETP transgenic mouse at 5 mg/kg, po after 6 weeks relative to control; type: functional; design: scale not given: the % may be the effect or the level left
[2] = Oral bioavailability in Sprague-Dawley rat at 2.06 mg/kg; type: ADME, organism-based; conditions: in vivo
Procedure, shortened: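 Male SD rats received a single p.o. or i.v. dose (n = 8 per route) in 5% ethanol, 10% HPCD and phosphate buffer, pH 7.5-8.0. At 5, 15, 30, 60, 90, 120, 240 and 360 min one rat was sacrificed per time point. EDTA plasma was assayed by high turbulence LC-MS/MS. Cmax and bioavailability were taken from oral dosing; volume of distribution is at steady state.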

Mus musculus [3] = test: Decrease in glucose level in human ApoB100/CETP transgenic mouse at 10 mg/kg, po after 6 weeks relative to control; type: functional; design: scale not given: the % may be the effect or the level left
[4] = molecular target: T1, Peroxisome proliferator-activated receptor delta (Homo sapiens, UniProt Q03181)
T1 sequence (Q03181 whole entry): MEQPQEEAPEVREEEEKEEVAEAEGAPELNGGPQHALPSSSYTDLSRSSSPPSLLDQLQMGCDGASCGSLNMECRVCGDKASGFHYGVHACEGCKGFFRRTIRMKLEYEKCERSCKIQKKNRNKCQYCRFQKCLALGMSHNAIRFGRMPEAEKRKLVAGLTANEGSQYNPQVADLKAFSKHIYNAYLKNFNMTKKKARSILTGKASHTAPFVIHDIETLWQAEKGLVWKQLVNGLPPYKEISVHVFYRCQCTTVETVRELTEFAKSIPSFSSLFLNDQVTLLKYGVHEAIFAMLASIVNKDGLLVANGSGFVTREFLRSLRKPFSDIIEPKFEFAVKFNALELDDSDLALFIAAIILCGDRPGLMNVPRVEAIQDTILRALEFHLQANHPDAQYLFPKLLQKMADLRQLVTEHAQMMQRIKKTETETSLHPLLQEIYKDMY

Mus musculus [5] = test: Increase in insulin level in human ApoB100/CETP transgenic mouse at 20 mg/kg, po after 6 weeks by ELISA relative to control; type: functional
[6] = molecular target: T2, Peroxisome proliferator-activated receptor alpha (Mus musculus) (UniProt P23204); test: Agonist activity at mouse PPAR alpha expressed in HEK293 cells up to 30 uM by PPAR-GAL4 transactivation assay; type: functional, cell-based
T2 sequence (whole entry): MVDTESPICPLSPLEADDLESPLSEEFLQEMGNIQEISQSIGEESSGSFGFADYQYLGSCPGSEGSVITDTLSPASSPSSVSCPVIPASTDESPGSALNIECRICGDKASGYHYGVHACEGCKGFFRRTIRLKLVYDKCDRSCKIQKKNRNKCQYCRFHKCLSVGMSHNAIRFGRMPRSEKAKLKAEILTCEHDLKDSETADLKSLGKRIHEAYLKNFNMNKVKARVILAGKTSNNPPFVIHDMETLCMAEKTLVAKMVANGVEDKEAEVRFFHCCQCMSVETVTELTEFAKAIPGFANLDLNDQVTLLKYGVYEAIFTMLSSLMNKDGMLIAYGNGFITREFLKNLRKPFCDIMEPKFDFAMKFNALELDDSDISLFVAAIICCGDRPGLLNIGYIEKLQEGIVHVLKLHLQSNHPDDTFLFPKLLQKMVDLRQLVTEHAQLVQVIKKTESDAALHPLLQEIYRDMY

L6 = test: Effect on glucose oxidation in rat L6 cells; type: functional, cell-based
Procedure, shortened: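 Differentiated rat L6 cells handled as for the fatty acid oxidation assay, with tritiated palmitate replaced by 10 µCi/mL [5-3H]-D-glucose; oxidation measured as 3H-H2O released into medium after TCA stop, collected by overnight equilibration at 50 °C and scintillation counting. FCCP served as positive control.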

Mus musculus [7] = test: Decrease in total ketone bodies level in human ApoB100/CETP transgenic mouse at 20 mg/kg, po after 6 weeks relative to control; type: functional; design: scale not given: the % may be the effect or the level left
[8] = molecular target: T3, Peroxisome proliferator-activated receptor gamma (Homo sapiens, UniProt P37231); type: cell-based, HEK293
T3 sequence (P37231 whole entry): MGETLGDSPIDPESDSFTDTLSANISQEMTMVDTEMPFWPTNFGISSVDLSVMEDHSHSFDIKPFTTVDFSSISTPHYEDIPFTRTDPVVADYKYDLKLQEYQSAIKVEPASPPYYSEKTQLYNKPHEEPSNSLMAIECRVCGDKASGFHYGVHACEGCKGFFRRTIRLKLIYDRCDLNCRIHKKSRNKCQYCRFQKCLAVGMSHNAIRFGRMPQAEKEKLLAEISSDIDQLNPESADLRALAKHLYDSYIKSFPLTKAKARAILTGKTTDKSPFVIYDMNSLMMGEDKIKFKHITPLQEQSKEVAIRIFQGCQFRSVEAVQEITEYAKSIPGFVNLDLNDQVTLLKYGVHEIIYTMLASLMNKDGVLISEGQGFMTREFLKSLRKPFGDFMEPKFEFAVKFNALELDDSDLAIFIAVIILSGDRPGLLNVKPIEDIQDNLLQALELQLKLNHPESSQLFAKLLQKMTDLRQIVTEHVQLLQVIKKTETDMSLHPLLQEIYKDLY

Mus musculus [9] = test: Decrease in total ketone bodies level in human ApoB100/CETP transgenic mouse at 10 mg/kg, po after 6 weeks relative to control; type: functional; design: scale not given: the % may be the effect or the level left
[10] = molecular target: T4, Peroxisome proliferator-activated receptor gamma (Mus musculus) (UniProt P37238); test: Agonist activity at mouse PPAR gamma expressed in HEK293 cells up to 30 uM by PPAR-GAL4 transactivation assay; type: functional, cell-based
T4 sequence (whole entry): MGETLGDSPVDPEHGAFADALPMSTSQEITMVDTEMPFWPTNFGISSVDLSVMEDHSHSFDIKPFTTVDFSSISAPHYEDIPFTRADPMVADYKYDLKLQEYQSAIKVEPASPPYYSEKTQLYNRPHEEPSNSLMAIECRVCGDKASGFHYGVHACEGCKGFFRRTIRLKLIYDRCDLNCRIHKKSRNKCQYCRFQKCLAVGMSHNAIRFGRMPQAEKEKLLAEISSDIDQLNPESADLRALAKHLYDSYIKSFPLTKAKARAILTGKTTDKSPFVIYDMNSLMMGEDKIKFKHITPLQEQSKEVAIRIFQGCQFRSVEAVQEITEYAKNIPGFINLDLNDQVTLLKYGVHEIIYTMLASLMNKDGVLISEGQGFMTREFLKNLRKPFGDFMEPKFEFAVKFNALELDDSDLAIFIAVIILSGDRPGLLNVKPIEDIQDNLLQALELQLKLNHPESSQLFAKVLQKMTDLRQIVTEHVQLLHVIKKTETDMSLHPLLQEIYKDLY

Mus musculus [11] = test: Decrease in insulin level in human ApoB100/CETP transgenic mouse at 10 mg/kg, po after 6 weeks by ELISA relative to control; type: functional; design: scale not given: the % may be the effect or the level left
Mus musculus [12] = test: Decrease in total cholesterol level in human ApoB100/CETP transgenic mouse at 5 mg/kg, po after 6 weeks relative to control; type: functional; design: scale not given: the % may be the effect or the level left
Mus musculus [13] = test: Increase in HDL level in human ApoB100/CETP transgenic mouse at 20 mg/kg, po after 6 weeks relative to control; type: functional

Compound `O=C(O)COc1ccc(SCC=C(c2ccc(Br)cc2)c2ccc(Br)cc2)cc1Cl` has an Activity (Mus musculus [1]) of 15%, a bioavailability [2] of 46% and an Activity (Mus musculus [3]) of 2%. The EC50 [4] was 0.053 µM, the Activity (Mus musculus [5]) was 3% and the Activity [6] was “inactive”. The Activity (L6) was “inactive”, the Activity (Mus musculus [7]) was 29% and the EC50 [8] was greater than 10 µM. For the same compound, the Activity (Mus musculus [9]) was 10%, the Activity [10] was “inactive” and the Activity (Mus musculus [11]) was 8%. The Activity (Mus musculus [12]) was 19% and the Activity (Mus musculus [13]) was 33%.
